# Measured values taken from ChEMBL document CHEMBL4689842, “EUbOPEN Chemogenomics Library wave 1” (2021).
# How the values were obtained:
# Assay type in all cases: toxicity, cell-based
# [1] = system: Fibroblast; experiment: Multiplex assay against human fibroblast
# Method in brief: (§1)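 Phenotypes for tubulin, mitochondrial mass and membrane permeability are expressed as per cents of healthy-nucleus cells. Cells were stained live at seeding with Hoechst33342, BioTracker Green Microtubule Cytoskeleton Dye, MitoTracker Red and Annexin V Alexa Fluor 680, then imaged after compound addition on a CQ1 microscope at 37°C and 5% CO2. Machine-learning gating in CellPathfinder separated Hoechst high-intensity objects from normal cells, divided normal cells by nuclear state (healthy, pyknosed, fragmented) and divided pyknosed cells into mitotic or apoptotic.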
# [2] = system: HEK-293T; experiment: Multiplex assay against HEK293T; conditions: human; method in brief: as §1
# [3] = system: U2OS; experiment: Multiplex assay against U2OS; conditions: human; method in brief: as §1
# [4] = 12 h, 1 µM, compound concentration 1 uM, replicate 1
# [5] = 12 h, 1 µM, compound concentration 1 uM, replicate 2
# [6] = 12 h, 10 µM, compound concentration 10 uM, replicate 1
# [7] = 12 h, 10 µM, compound concentration 10 uM, replicate 2
# [8] = 24 h, 1 µM, compound concentration 1 uM, replicate 1
# [9] = 24 h, 1 µM, compound concentration 1 uM, replicate 2
# [10] = 24 h, 10 µM, compound concentration 10 uM, replicate 1
# [11] = 24 h, 10 µM, compound concentration 10 uM, replicate 2
# [12] = 48 h, 1 µM, compound concentration 1 uM, replicate 1
# [13] = 48 h, 1 µM, compound concentration 1 uM, replicate 2
# [14] = 48 h, 10 µM, compound concentration 10 uM, replicate 1
# [15] = 48 h, 10 µM, compound concentration 10 uM, replicate 2
smiles,measurement,setting,value
CC(C)C[C@H](NC(=O)[C@H](Cc1ccccc1)NC(=O)CNC(=O)CNC(=O)[C@@H](N)Cc1ccc(O)cc1)C(=O)O [ENKEPHALIN],Population Apoptotic (%),[1]; [4],68%
same,Population Healthy Nuclei (%),[1]; [4],53%
same,Population Membrane Permeable-Phenotype (%),[1]; [4],26%
same,Population Mitotic Cells (%),[1]; [4],31%
same,Population Pyknosed Nuclei (%),[1]; [4],20%
same,Population Tubulin-Different-Phenotype (%),[1]; [4],57%
same,Total Cell Count,[1]; [4],95
same,Population Healthy Nuclei (%),[1]; [5],82%
same,Population Pyknosed Nuclei (%),[1]; [5],5%
same,Population Tubulin-Different-Phenotype (%),[1]; [5],34%
same,Total Cell Count,[1]; [5],70
same,Population Apoptotic (%),[1]; [6],76%
same,Population Healthy Nuclei (%),[1]; [6],39%
same,Population Membrane Permeable-Phenotype (%),[1]; [6],27%
same,Population Mitotic Cells (%),[1]; [6],23%
same,Population Pyknosed Nuclei (%),[1]; [6],32%
same,Total Cell Count,[1]; [6],130
same,Population Healthy Nuclei (%),[1]; [7],86%
same,Population Tubulin-Different-Phenotype (%),[1]; [7],11%
same,Total Cell Count,[1]; [7],62
same,Population Healthy Nuclei (%),[1]; [8],47%
same,Population Membrane Permeable-Phenotype (%),[1]; [8],23%
same,Population Pyknosed Nuclei (%),[1]; [8],26%
same,Population Tubulin-Different-Phenotype (%),[1]; [8],34%
same,Total Cell Count,[1]; [8],111
same,Population Healthy Nuclei (%),[1]; [9],84%
same,Population Pyknosed Nuclei (%),[1]; [9],5%
same,Population Tubulin-Different-Phenotype (%),[1]; [9],31%
same,Total Cell Count,[1]; [9],68
same,Population Apoptotic (%),[1]; [10],60%
same,Population Healthy Nuclei (%),[1]; [10],52%
same,Population Membrane Permeable-Phenotype (%),[1]; [10],35%
same,Population Mitotic Cells (%),[1]; [10],40%
same,Population Pyknosed Nuclei (%),[1]; [10],22%
same,Total Cell Count,[1]; [10],129
same,Population Healthy Nuclei (%),[1]; [11],86%
same,Population Pyknosed Nuclei (%),[1]; [11],7%
same,Population Tubulin-Different-Phenotype (%),[1]; [11],15%
same,Total Cell Count,[1]; [11],86
same,Population Apoptotic (%),[1]; [12],63%
same,Population Healthy Nuclei (%),[1]; [12],45%
same,Population Membrane Permeable-Phenotype (%),[1]; [12],15%
same,Population Pyknosed Nuclei (%),[1]; [12],22%
same,Total Cell Count,[1]; [12],96
same,Population Apoptotic (%),[1]; [13],100%
same,Population Healthy Nuclei (%),[1]; [13],73%
same,Population Membrane Permeable-Phenotype (%),[1]; [13],22%
same,Population Mitotic Cells (%),[1]; [13],0%
same,Population Pyknosed Nuclei (%),[1]; [13],1%
same,Total Cell Count,[1]; [13],81
same,Population Apoptotic (%),[1]; [14],35%
same,Population Healthy Nuclei (%),[1]; [14],59%
same,Population Membrane Permeable-Phenotype (%),[1]; [14],26%
same,Population Mitotic Cells (%),[1]; [14],64%
same,Population Pyknosed Nuclei (%),[1]; [14],12%
same,Population Tubulin-Different-Phenotype (%),[1]; [14],31%
same,Total Cell Count,[1]; [14],130
same,Population Healthy Nuclei (%),[1]; [15],76%
same,Population Membrane Permeable-Phenotype (%),[1]; [15],18%
same,Population Mitotic Cells (%),[1]; [15],0%
same,Population Pyknosed Nuclei (%),[1]; [15],0%
same,Population Tubulin-Different-Phenotype (%),[1]; [15],24%
same,Total Cell Count,[1]; [15],118
same,Population Apoptotic (%),[2]; [4],45%
same,Population Healthy Nuclei (%),[2]; [4],23%
same,Population Mitochondria Different-Phenotype (%),[2]; [4],76%
same,Population Mitotic Cells (%),[2]; [4],54%
same,Population Pyknosed Nuclei (%),[2]; [4],60%
same,Total Cell Count,[2]; [4],175
same,Population Apoptotic (%),[2]; [5],9%
same,Population Healthy Nuclei (%),[2]; [5],50%
same,Population Mitotic Cells (%),[2]; [5],90%
same,Population Pyknosed Nuclei (%),[2]; [5],43%
same,Total Cell Count,[2]; [5],229
same,Population Apoptotic (%),[2]; [6],40%
same,Population Healthy Nuclei (%),[2]; [6],32%
same,Population Mitochondria Different-Phenotype (%),[2]; [6],84%
same,Population Mitotic Cells (%),[2]; [6],60%
same,Population Pyknosed Nuclei (%),[2]; [6],57%
same,Total Cell Count,[2]; [6],230
same,Population Apoptotic (%),[2]; [7],9%
same,Population Healthy Nuclei (%),[2]; [7],45%
same,Population Mitotic Cells (%),[2]; [7],90%
same,Population Pyknosed Nuclei (%),[2]; [7],50%
same,Total Cell Count,[2]; [7],271
same,Population Healthy Nuclei (%),[2]; [8],21%
same,Population Mitochondria Different-Phenotype (%),[2]; [8],41%
same,Population Normal (%),[2]; [8],80%
same,Population Pyknosed Nuclei (%),[2]; [8],60%
same,Total Cell Count,[2]; [8],175
same,Population Apoptotic (%),[2]; [9],10%
same,Population Healthy Nuclei (%),[2]; [9],66%
same,Population Mitotic Cells (%),[2]; [9],89%
same,Population Pyknosed Nuclei (%),[2]; [9],28%
same,Total Cell Count,[2]; [9],294
same,Population Healthy Nuclei (%),[2]; [10],45%
same,Population Hoechst High Intensity Objects (%),[2]; [10],14%
same,Population Mitotic Cells (%),[2]; [10],51%
same,Population Normal (%),[2]; [10],85%
same,Population Pyknosed Nuclei (%),[2]; [10],45%
same,Total Cell Count,[2]; [10],250
same,Population Apoptotic (%),[2]; [11],7%
same,Population Healthy Nuclei (%),[2]; [11],71%
same,Population Mitotic Cells (%),[2]; [11],92%
same,Population Pyknosed Nuclei (%),[2]; [11],23%
same,Total Cell Count,[2]; [11],374
same,Population Healthy Nuclei (%),[2]; [12],32%
same,Population Hoechst High Intensity Objects (%),[2]; [12],25%
same,Population Mitochondria Different-Phenotype (%),[2]; [12],26%
same,Population Mitotic Cells (%),[2]; [12],51%
same,Population Normal (%),[2]; [12],74%
same,Population Pyknosed Nuclei (%),[2]; [12],46%
same,Total Cell Count,[2]; [12],212
same,Population Apoptotic (%),[2]; [13],9%
same,Population Healthy Nuclei (%),[2]; [13],82%
same,Population Mitotic Cells (%),[2]; [13],90%
same,Population Pyknosed Nuclei (%),[2]; [13],11%
same,Total Cell Count,[2]; [13],546
same,Population Apoptotic (%),[2]; [14],40%
same,Population Healthy Nuclei (%),[2]; [14],62%
same,Population Mitochondria Different-Phenotype (%),[2]; [14],22%
same,Population Mitotic Cells (%),[2]; [14],60%
same,Population Pyknosed Nuclei (%),[2]; [14],27%
same,Total Cell Count,[2]; [14],327
same,Population Apoptotic (%),[2]; [15],18%
same,Population Healthy Nuclei (%),[2]; [15],85%
same,Population Mitochondria Different-Phenotype (%),[2]; [15],4%
same,Population Mitotic Cells (%),[2]; [15],82%
same,Population Pyknosed Nuclei (%),[2]; [15],8%
same,Total Cell Count,[2]; [15],620
same,Population Healthy Nuclei (%),[3]; [4],77%
same,Population Pyknosed Nuclei (%),[3]; [4],10%
same,Population Tubulin-Different-Phenotype (%),[3]; [4],9%
same,Total Cell Count,[3]; [4],216
same,Population Healthy Nuclei (%),[3]; [5],82%
same,Population Pyknosed Nuclei (%),[3]; [5],5%
same,Population Tubulin-Different-Phenotype (%),[3]; [5],34%
same,Total Cell Count,[3]; [5],70
same,Population Healthy Nuclei (%),[3]; [6],78%
same,Population Pyknosed Nuclei (%),[3]; [6],11%
same,Population Tubulin-Different-Phenotype (%),[3]; [6],9%
same,Total Cell Count,[3]; [6],148
same,Population Healthy Nuclei (%),[3]; [7],86%
same,Population Tubulin-Different-Phenotype (%),[3]; [7],11%
same,Total Cell Count,[3]; [7],62
same,Population Healthy Nuclei (%),[3]; [8],82%
same,Population Pyknosed Nuclei (%),[3]; [8],9%
same,Population Tubulin-Different-Phenotype (%),[3]; [8],9%
same,Total Cell Count,[3]; [8],218
same,Population Healthy Nuclei (%),[3]; [9],84%
same,Population Pyknosed Nuclei (%),[3]; [9],5%
same,Population Tubulin-Different-Phenotype (%),[3]; [9],31%
same,Total Cell Count,[3]; [9],68
same,Population Healthy Nuclei (%),[3]; [10],80%
same,Population Pyknosed Nuclei (%),[3]; [10],10%
same,Total Cell Count,[3]; [10],174
same,Population Healthy Nuclei (%),[3]; [11],86%
same,Population Pyknosed Nuclei (%),[3]; [11],7%
same,Population Tubulin-Different-Phenotype (%),[3]; [11],15%
same,Total Cell Count,[3]; [11],86
same,Population Healthy Nuclei (%),[3]; [12],87%
same,Population Pyknosed Nuclei (%),[3]; [12],7%
same,Total Cell Count,[3]; [12],229
same,Population Healthy Nuclei (%),[3]; [13],92%
same,Population Tubulin-Different-Phenotype (%),[3]; [13],31%
same,Total Cell Count,[3]; [13],80
same,Population Healthy Nuclei (%),[3]; [14],84%
same,Population Pyknosed Nuclei (%),[3]; [14],8%
same,Population Tubulin-Different-Phenotype (%),[3]; [14],5%
same,Total Cell Count,[3]; [14],251
same,Population Healthy Nuclei (%),[3]; [15],85%
same,Population Pyknosed Nuclei (%),[3]; [15],6%
same,Population Tubulin-Different-Phenotype (%),[3]; [15],15%
same,Total Cell Count,[3]; [15],131
